In publication PMC11865470 (Communications Biology, 2025):

What was measured:
Type in all cases: cell-based
[1] = molecular target: Otop1 channels (Mus musculus, UniProt Q80VM9); assay: patch-clamp, pH 8.5-evoked Otop1 currents with preincubated HIMOP; conditions: 10 μM, preincubated at pH 7.4 for 2 min; 0 mV
In short: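 Mouse Otop1 was expressed with EGFP in PAC-knockout HEK293T cells and whole-cell recorded with Cs-aspartate pipette solution (pH 7.3). Test compound was preincubated with cells at pH 7.4 (NMDG-Cl bath, 10 mM HEPES) for 2 min, then pH 8.5 stimulus applied (NMDG-Cl bath, 10 mM Tris).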

[2] = molecular target: mOtop1 D244A (Mus musculus, UniProt Q80VM9, D244A); assay: patch-clamp, mOtop1 mutant; conditions: 10 μM; pH 5.5
In short: (§1)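 Alanine-substituted mOtop1 mutants were co-transfected (2.5 μg channel plus 0.5 μg EGFP plasmid, Lipofectamine 2000) into PAC-knockout HEK293T cells. Whole-cell recording 16–24 h after seeding on PLL coverslips. Pipette (mM): 120 Cs-aspartate, 15 CsCl, 2 Mg-ATP, 5 EGTA, 2.4 CaCl2, 10 HEPES, pH 7.3. Bath (mM): 160 NMDG-Cl, 2 CaCl2, 10 MES, pH 5.5, with 10 μM test compound. Response compared with wild-type mOtop1.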

[3] = molecular target: mOtop1 R554Q (Mus musculus, UniProt Q80VM9, R554Q); assay: patch-clamp, mOtop1 mutant; conditions: Fig 5G, H
[4] = molecular target: mOtop1 R554E (Mus musculus, UniProt Q80VM9, R554E); assay: patch-clamp, mOtop1 mutant; conditions: Fig 5G, H
[5] = molecular target: mOtop1 H246A (Mus musculus, UniProt Q80VM9, H246A); assay: patch-clamp, mOtop1 mutant; conditions: 10 μM; pH 5.5
In short: as §1

[6] = molecular target: mOtop1 R554C (Mus musculus, UniProt Q80VM9, R554C); assay: patch-clamp, mOtop1 mutant; conditions: Fig 5G, H
[7] = molecular target: mOtop1 I241A (Mus musculus, UniProt Q80VM9, I241A); assay: patch-clamp, mOtop1 mutant; conditions: 10 μM; pH 5.5
In short: as §1

[8] = molecular target: mOtop1 E229A (Mus musculus, UniProt Q80VM9, E229A); assay: patch-clamp, mOtop1 mutant; conditions: 10 μM; pH 5.5
In short: as §1

[9] = molecular target: T1, mouse Otop1 (mOtop1) channels (Mus musculus, UniProt Q80VM9); assay: whole-cell patch-clamp, peak currents: current density and "on-cell" analysis; conditions: for effect on mOtop1 current density: 10 μM
T1 sequence (Q80VM9 1-600): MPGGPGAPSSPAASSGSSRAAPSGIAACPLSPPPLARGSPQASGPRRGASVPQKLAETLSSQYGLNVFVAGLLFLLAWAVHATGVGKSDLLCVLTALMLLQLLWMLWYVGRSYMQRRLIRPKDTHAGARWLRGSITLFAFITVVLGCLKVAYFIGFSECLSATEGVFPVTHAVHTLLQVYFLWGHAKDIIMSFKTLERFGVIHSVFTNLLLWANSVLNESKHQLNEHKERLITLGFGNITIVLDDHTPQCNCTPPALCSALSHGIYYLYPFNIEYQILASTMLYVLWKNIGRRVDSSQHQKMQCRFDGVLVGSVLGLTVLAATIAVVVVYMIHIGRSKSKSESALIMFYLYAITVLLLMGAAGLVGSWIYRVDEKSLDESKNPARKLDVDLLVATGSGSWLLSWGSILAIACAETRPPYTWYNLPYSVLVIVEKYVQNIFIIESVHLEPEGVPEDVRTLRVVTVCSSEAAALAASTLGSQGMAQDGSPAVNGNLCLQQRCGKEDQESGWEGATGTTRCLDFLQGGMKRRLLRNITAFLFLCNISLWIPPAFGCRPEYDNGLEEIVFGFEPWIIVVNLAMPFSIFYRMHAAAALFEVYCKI

[10] = molecular target: T1, mouse Otop1 (mOtop1) channels; assay: reversal potential; conditions: 10 μM; pH 5.5; bath NMDG+, Na+, K+ or Cs+
[11] = molecular target: mOtop1 T240A (Mus musculus, UniProt Q80VM9, T240A); assay: patch-clamp, mOtop1 mutant; conditions: 10 μM; pH 5.5
In short: as §1

[12] = molecular target: mOtop1 I239A (Mus musculus, UniProt Q80VM9, I239A); assay: patch-clamp, mOtop1 mutant; conditions: 10 μM; pH 5.5
In short: as §1

[13] = molecular target: mOtop1 R554K (Mus musculus, UniProt Q80VM9, R554K); assay: patch-clamp, mOtop1 mutant; conditions: Fig 5G, H
[14] = molecular target: T1, mouse Otop1 (mOtop1) channels; assay: activation time constant; conditions: 10 μM; before or concurrently with pH 5.5 stimulus

Chain of mOtop1 I239A (Q80VM9 whole entry I239A): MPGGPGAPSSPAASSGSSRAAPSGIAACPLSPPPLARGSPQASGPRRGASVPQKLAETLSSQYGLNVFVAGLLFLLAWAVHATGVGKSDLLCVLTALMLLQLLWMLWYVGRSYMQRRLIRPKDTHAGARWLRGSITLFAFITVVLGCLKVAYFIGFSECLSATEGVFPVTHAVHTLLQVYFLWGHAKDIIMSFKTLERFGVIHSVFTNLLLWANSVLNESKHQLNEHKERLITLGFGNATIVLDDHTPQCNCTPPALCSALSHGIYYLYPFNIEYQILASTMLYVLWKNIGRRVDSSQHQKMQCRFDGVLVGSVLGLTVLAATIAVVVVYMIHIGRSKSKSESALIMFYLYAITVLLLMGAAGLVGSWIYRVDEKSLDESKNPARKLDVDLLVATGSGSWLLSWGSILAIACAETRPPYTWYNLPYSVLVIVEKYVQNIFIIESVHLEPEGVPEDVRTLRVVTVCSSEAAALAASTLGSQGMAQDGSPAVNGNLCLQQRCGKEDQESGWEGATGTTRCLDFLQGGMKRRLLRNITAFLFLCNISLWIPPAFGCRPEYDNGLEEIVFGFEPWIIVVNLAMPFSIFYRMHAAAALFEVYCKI
Chain of mOtop1 R554Q (Q80VM9 whole entry R554Q): as the sequence (Q80VM9 whole entry I239A) above, with A239I, R554Q counted along it
Chain of mOtop1 I241A (Q80VM9 whole entry I241A): as the sequence (Q80VM9 whole entry I239A) above, with A239I, I241A counted along it
Chain of mOtop1 R554E (Q80VM9 whole entry R554E): as the sequence (Q80VM9 whole entry I239A) above, with A239I, R554E counted along it
Chain of mOtop1 D244A (Q80VM9 whole entry D244A): as the sequence (Q80VM9 whole entry I239A) above, with A239I, D244A counted along it
Chain of mOtop1 T240A (Q80VM9 whole entry T240A): as the sequence (Q80VM9 whole entry I239A) above, with A239I, T240A counted along it
Chain of mOtop1 H246A (Q80VM9 whole entry H246A): as the sequence (Q80VM9 whole entry I239A) above, with A239I, H246A counted along it
Chain of mOtop1 R554K (Q80VM9 whole entry R554K): as the sequence (Q80VM9 whole entry I239A) above, with A239I, R554K counted along it
Chain of mOtop1 E229A (Q80VM9 whole entry E229A): as the sequence (Q80VM9 whole entry I239A) above, with E229A, A239I counted along it
Chain of mOtop1 R554C (Q80VM9 whole entry R554C): as the sequence (Q80VM9 whole entry I239A) above, with A239I, R554C counted along it

| effect on pH 8.5-evoked Otop1 currents [1] | response of mutant to MFaN compared to wild-type mOtop1 [2] | effect of mutation on MFaN's potentiation effect vs WT mOtop1 [3] | effect of mutation on MFaN's potentiation effect vs WT mOtop1 [4] | response of mutant to MFaN compared to wild-type mOtop1 [5] | effect of mutation on MFaN's potentiation effect vs WT mOtop1 [6] | response of mutant to MFaN compared to wild-type mOtop1 [7] | response of mutant to MFaN compared to wild-type mOtop1 [8] | EC50 [9] [µM] | effect on mOtop1 current density ([9]; pH 5.5, Fig 4A) | effect on mOtop1 current density ([9]; pHs ranging from 4.5 to 6.0) | effect on Vrev of the mOtop1 channel [10] | response of mutant to MFaN compared to wild-type mOtop1 [11] | response of mutant to MFaN compared to wild-type mOtop1 [12] | effect of mutation on MFaN's potentiation effect vs WT mOtop1 [13] | effect on the activation rate of mOtop1 channels [14] | SMILES |
| --- | --- | --- | --- | --- | --- | --- | --- | --- | --- | --- | --- | --- | --- | --- | --- | --- |
| significantly enhanced |  |  |  |  |  |  |  |  |  |  |  |  |  |  |  | CC(C)c1noc2ncc(C(=O)c3ccccc3O)cc12 [HIMOP, (2-hydroxyphenyl)-(3-propan-2-yl-5-isoxazolo[5,4-b]pyridinyl)methanone] |
|  | markedly reduced | eliminated | eliminated | significantly enhanced | eliminated | markedly reduced | significantly enhanced | 9.2 ± 0.6 | significantly increased | significantly increased | did not change | markedly reduced | markedly reduced | did not affect | had no effect | Cc1ccc(C(=O)Nc2ccc3ccccc3c2)o1 [MFaN, 5-methyl-N-2-naphthyl-2-furamide] |
